The text below walks through data of ChEMBL document CHEMBL1122617, “6,7-Dihydroxy-3-chromanamine: synthesis and pharmacological activity of an oxygen isostere of the dopamine agonist 6,7-dihydroxy-2-aminotetralin” (J Med Chem, 1984).

The IC50 is the concentration at which inhibition is half-maximal. Low values mean inhibition by little substance, high ones a need for much substance. One may read the Ki as a dissociation constant, usually derived from enzyme kinetics or from competition with a known ligand. Low readings indicate a stronger hold on the target, high ones a looser hold on the target. The logP is the decadic logarithm of the partition coefficient of the neutral form, usually between octanol and water.

For data set [1], the system named is Rattus norvegicus. Description: Effect on DA metabolism was determined by measuring concentration of DA at a time interval of 45 min after ip administration of 100 umol/kg of compound. The data set is classed as functional, organism-based. Summed up: (§1)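 Female rats (180-200 g) given 100 μmol/kg ip in saline with 0.1% sodium metabisulfite, killed at 15 or 45 min. Striatum frozen on dry ice and kept at -80 °C. DA, DOPAC and HVA isolated on Sephadex G-10, then measured by reversed-phase C18 HPLC with amperometric detection. Control cerebellum used as blank. Not corrected for recovery (86-89%). Mean ± SEM.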

The species named for data set [2] is Rattus norvegicus. Description: Concentration required to reduce the specific binding of [3H]NPA by 50% to rat corpus striatum. It counts as functional, organism-based. The method, boiled down:
(§2)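 Male rat (200-225 g) striatal homogenate, 2.5 mg wet weight per tube, in 15 mM Tris-HCl pH 7.5 with 1 mM EDTA and 0.01% ascorbic acid. [3H]NPA 0.50 nM final, 25 °C for 20 min. Nonspecific binding with 1 μM d-butaclamol. Displacer tested over 10⁻¹¹–10⁻⁵ M in triplicate. IC50 = 50% reduction of specific binding, mean ± SEM of three experiments.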

For data set [3], the system named is Rattus norvegicus. Description: Effect on HVA metabolism was determined by measuring concentration of HVA at a time interval of 15 minutes after ip administration of 100 umol/kg of compound. It counts as functional, organism-based. The method, boiled down: as §1
The species named for data set [4] is Rattus norvegicus. Nature of the data set: Binding affinity to rat corpus striatum was determined using [3H]NPA as radioligand. The data set is classed as functional. Summed up: as §2
A short description of data set [5]: Partition coefficient (logP). It counts as physicochemical. The following applies: octanol/water. The method, boiled down:
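Log P measured in octanol-phosphate buffer at pH 7.4. Phases analysed by the same HPLC-electrochemical method. Mean ± SD, n = 6.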

In data set [6] the test system is Rattus norvegicus. Description: Effect on HVA metabolism was determined by measuring concentration of HVA at a time interval of 45 minutes after ip administration of 100 umol/kg of compound. The data set is classed as functional, organism-based. The method, boiled down: as §1
The test system of data set [7] is Rattus norvegicus. Description: Effect on DA metabolism was determined by measuring concentration of DA at a time interval of 0 minutes after ip administration of 100 umol/kg of compound. It counts as functional, organism-based.
In data set [8] the test system is Rattus norvegicus. Description: Effect on HVA metabolism was determined by measuring concentration of HVA at a time interval of 0 minutes after ip administration of 100 umol/kg of compound. It counts as functional, organism-based.
In data set [9] the test system is Rattus norvegicus. Nature of the data set: Effect on DA metabolism was determined by measuring concentration of DA at a time interval of 15 minutes after ip administration of 100 umol/kg of compound. It counts as functional, organism-based. Summed up:
as §1

Data set [10] has as its system Rattus norvegicus. Nature of the data set: Effect on 6,7-dihydroxy-3-chromanamine metabolism was determined by measuring concentration of 6,7-dihydroxy-3-chromanamine at a time interval of 15 min after ip administration of 100 umol/kg of compound. It counts as functional, organism-based. The method, boiled down:
(§3)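 Female rats (180-200 g) given 100 μmol/kg ip in saline with 0.1% sodium metabisulfite. Killed at 15 or 45 min; striatum dissected, frozen on dry ice and kept at -80 °C. Drug level measured by HPLC with electrochemical detection, mobile phase 0.1 M phosphate-acetate pH 4.5, against a standard. Corrected for 78.8% recovery from spiked brain. Mean ± SEM, n = 8.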

Data set [11] concerns Rattus norvegicus. Nature of the data set: Effect on DOPAC metabolism was determined by measuring concentration of DOPAC at a time interval of 0 minutes after ip administration of 100 umol/kg of compound. It counts as functional, organism-based.
The test system of data set [12] is Rattus norvegicus. Nature of the data set: Effect on DOPAC metabolism was determined by measuring concentration of DOPAC at a time interval of 45 minutes after ip administration of 100 umol/kg of compound. The data set is classed as functional, organism-based. Summed up:
as §1

The subject of data set [13] is Rattus norvegicus. Nature of the data set: Effect on 6,7-dihydroxy-3-chromanamine metabolism was determined by measuring concentration of 6,7-dihydroxy-3-chromanamine at a time interval of 45 min after ip administration of 100 umol/kg of compound. It counts as functional, organism-based. Summed up: as §3
Data set [14] concerns Rattus norvegicus. Description: Effect on DOPAC metabolism was determined by measuring concentration of DOPAC at a time interval of 15 minutes after ip administration of 100 umol/kg of compound. It counts as functional, organism-based. Summed up:
as §1

`NC1COc2cc(O)c(O)cc2C1` (centres undefined): the Concentration in the data set on Rattus norvegicus [1] came to 10.8 µg/g; in the data set on Rattus norvegicus [3], 0.83 µg/g; in the data set on Rattus norvegicus [6], 1.02 µg/g; in the data set with Rattus norvegicus [7], 9.87 µg/g; in the data set with Rattus norvegicus [8] it was 0.91 µg/g; with Rattus norvegicus [9], 10.5 µg/g. In addition, the Concentration with Rattus norvegicus [10] amounted to 0.34 nM/g; in the data set on Rattus norvegicus [11], 1.05 µg/g; with Rattus norvegicus [12], 1.02 µg/g; with Rattus norvegicus [13], 0.2 nM/g; in the data set with Rattus norvegicus [14], 0.97 µg/g. The IC50 in the data set filed under Rattus norvegicus [2] was determined as 259 nM. The Ki in the data set listed under Rattus norvegicus [4] amounted to 144 nM. Moreover, in data set [5], the logP is 1.39.

In the data set listed under Rattus norvegicus [2], `CN1CCc2cccc3c2[C@H]1Cc1ccc(O)c(O)c1-3` [APOMORPHINE] showed an IC50 of 22.6 nM. Moreover, in the data set filed under Rattus norvegicus [4], the inhibitory constant (Ki) stood at 10.5 nM.

Take `NC1CCc2cc(O)c(O)cc2C1` (centres undefined): the IC50 in the data set filed under Rattus norvegicus [2] came to 24.5 nM. In the data set listed under Rattus norvegicus [4], this compound yielded a Ki of 12 nM. Moreover, the logP in data set [5] was found to be 1.88.
